From ChEMBL document CHEMBL1124439, “Computer-assisted design and synthesis of novel aldose reductase inhibitors” (J Med Chem, 1989)
Activity calls are given as the source filed them. The calls are words filed in the database; no cut-off is given here.

Key:
[1] = target: T1, Aldo-keto reductase family 1 member B1 (Rattus norvegicus, UniProt P07943); assay: Inhibition of aldose reductase (or polyol accumulation) in isolated rat sciatic nerve by compound at (10E-5) M concentration; format: tissue-based
In short: (§1)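 Isolated rat sciatic nerve incubated in vitro with compound, with polyol accumulation as read-out. Percent inhibition of polyol accumulation recorded at 1 × 10⁻⁵ M.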

[2] = target: Aldo-keto reductase family 1 member B1 (Bos taurus, UniProt P16116); assay: In vitro inhibition of bovine lens aldose reductase
Rattus norvegicus [3] = assay: Inhibition of galactitol accumulation in lens of rats, by 76 mg/kg of compound; NS=Not significant; format: functional, organism-based; set-up: dose 76 mg/kg; conditions: Lens of camera-type eye
In short: (§2)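 Rats were fed 20% galactose chow for 4 days with drug, at the dose given in mg/kg. Galactitol was measured in lens and sciatic nerve, and percent inhibition was calculated against galactosemic control rats.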

[4] = target: T1, Aldo-keto reductase family 1 member B1; assay: Inhibition of aldose reductase (or polyol accumulation) in isolated rat sciatic nerve by compound at 10E-5 M concentration; IA means Not Active; format: tissue-based; in short: as §1
Rattus norvegicus [5] = assay: Inhibition of galactitol accumulation in sciatic nerve of rats, by 159 mg/kg of compound; NS means Not Significant.; format: functional, organism-based; set-up: dose 159 mg/kg; in short: as §2
Rattus norvegicus [6] = assay: Inhibition of galactitol accumulation in lens of rats, by 159 mg/kg of compound; NS means Not Significant; format: functional, organism-based; set-up: dose 159 mg/kg; conditions: Lens of camera-type eye; in short: as §2
[7] = target: T1, Aldo-keto reductase family 1 member B1; assay: Inhibition of aldose reductase (or polyol accumulation) in isolated rat sciatic nerve by compound at 10e-5 M concentration; format: tissue-based; in short: as §1

IC50 [1]	IC50 [2]	IC50 [4]	IC50 [7]	SMILES	inhibition (Rattus norvegicus [3])	inhibition (Rattus norvegicus [5])	inhibition (Rattus norvegicus [6])
2500 nM	240 nM			CC1=C(CC(=O)O)c2cccc3cccc(c23)C1=O	inactive		
	730 nM	Not Active		CN(CC(=O)O)C(=S)c1cccc2ccccc12		inactive	inactive
			540 nM	COc1ccc2c(C(=S)N(C)CC(=O)O)cccc2c1C(F)(F)F [TOLRESTAT]			
